What all share (assay type): cell-based
Data set [1] relates to Raji. Description: Antitumor-promoting activity assessed as TPA-induced EBV-early antigen activation in human Raji cells at 32 nmol after 48 hrs relative to TPA. As to conditions: human gammaherpesvirus 4. The gist of the method: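 Raji cells (EBV genome-carrying lymphoblastoid, nonproducer) in RPMI 1640 with 10% FBS, 1×10⁶/mL, given 4 mM n-butyric acid plus 32 pmol TPA (20 ng/mL) and test compound; 37 °C, CO₂, 48 h. EA-positive cells scored by indirect immunofluorescence using NPC patient sera, ≥500 cells counted, three repeats. Expressed as % of butyric acid+TPA control (100%), mean ± S.D.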

Data set [2] relates to Raji. Description: Antitumor-promoting activity assessed as TPA-induced EBV-early antigen activation in human Raji cells at 16 nmol after 48 hrs relative to TPA. The settings on record: human gammaherpesvirus 4.
Data set [3] can be described thus: Cytotoxicity against human Raji cells assessed as cell viability at 0.32 nmol by trypan blue staining. The settings on record: read-out: Activity.
The subject of data set [4] is Raji. Description: Antitumor-promoting activity assessed as TPA-induced EBV-early antigen activation in human Raji cells at 0.32 nmol after 48 hrs relative to TPA. As to conditions: human gammaherpesvirus 4.
Data set [5] deals with Raji. Description: Antitumor-promoting activity assessed as TPA-induced EBV-early antigen activation in human Raji cells at 3.2 nmol after 48 hrs relative to TPA. As to conditions: human gammaherpesvirus 4.
Data set [6] in a line: Cytotoxicity against human Raji cells assessed as cell viability at 32 nmol by trypan blue staining. The settings on record: read-out: Activity.
A short description of data set [7]: Cytotoxicity against human Raji cells assessed as cell viability at 3.2 nmol by trypan blue staining. As to conditions: read-out: Activity.
Data set [8] can be described thus: Cytotoxicity against human Raji cells assessed as cell viability at 16 nmol by trypan blue staining. The settings on record: read-out: Activity.

Turning to `O=C1c2c(O)cc(O)cc2O[C@@H](c2ccc(O)cc2)[C@@H]1c1c(O)cc(O)c2c(=O)c(O)c(-c3ccc(O)c(O)c3)oc12` [PANCIBIFLAVONOL], the Activity came to 22.1% in data set [1], 50.2% in data set [2], 94.4% in data set [4] and 75% in data set [5]. The viability at 0.32 nmol in data set [3] is more than 80%. The viability at 32 nmol in data set [6] was 70%. Also, in data set [7], the viability at 3.2 nmol was more than 80%. The viability at 16 nmol in data set [8] was more than 80%.
`O=C1c2c(O)cc(O)cc2O[C@H](c2ccc(O)cc2)[C@H]1c1c(O)cc(O)c2c1O[C@H](c1ccc(O)c(O)c1)[C@@H](O)C2=O`: the Activity in data set [1] stood at 28.7%; in data set [2], 63.9%; in data set [4], 100%; in data set [5] it was 90.3%. Also, the viability at 0.32 nmol in data set [3] is more than 80%. Further, the viability at 32 nmol in data set [6] turned out to be 70%. Also, in data set [7], the viability at 3.2 nmol was more than 80%. In addition, the viability at 16 nmol in data set [8] was more than 80%.
For the compound `O=C1c2c(O)cc(O)cc2O[C@H](c2ccc(O)cc2)[C@H]1c1c(O)cc(O)c2c1O[C@H](c1ccc(O)cc1)[C@@H](O)C2=O`, the Activity in data set [1] stood at 25.3%; in data set [2] it was 61%; in data set [4], 95.7%; in data set [5], 88.2%. The viability at 0.32 nmol in data set [3] is more than 80%. Moreover, the viability at 32 nmol in data set [6] turned out to be 70%. Besides, in data set [7], the viability at 3.2 nmol is more than 80%. The viability at 16 nmol in data set [8] is more than 80%.
Take `O=C1C[C@@H](c2ccc(O)cc2)Oc2c1c(O)cc(O)c2[C@H]1C(=O)c2c(O)cc(O)cc2O[C@@H]1c1ccc(O)cc1`: the Activity worked out at 19.4% in data set [1], 48.2% in data set [2], 100% in data set [4] and 82.9% in data set [5]. Moreover, in data set [3], the viability at 0.32 nmol was more than 80%. For the same compound, the viability at 32 nmol in data set [6] is 70%. Further, in data set [7], the viability at 3.2 nmol was more than 80%. The viability at 16 nmol in data set [8] is more than 80%.
For the compound `O=C1c2c(O)cc(O)cc2O[C@@H](c2ccc(O)cc2)[C@@H]1c1c(O)cc(O)c2c(=O)c(O)c(-c3ccc(O)cc3)oc12` [GARCINIANIN], the results for the Activity in data set [2], in data set [4] and in data set [5] were 31.4%, 89.4% and 69.2%, respectively. Also, the viability at 0.32 nmol in data set [3] was more than 80%. Also, in data set [6], the viability at 32 nmol turned out to be 70%. Further, in data set [7], the viability at 3.2 nmol was more than 80%. For the same compound, in data set [8], the viability at 16 nmol was more than 80%.
`O=C1c2c(O)cc(O)cc2O[C@H](c2ccc(O)cc2)[C@H]1c1c(O)cc(O)c2c(=O)cc(-c3ccc(O)c(O)c3)oc12` [MORELLOFLAVONE]: the Activity in data set [2] is 40.1%; in data set [4], 91.2%; in data set [5], 72.6%. For the same compound, in data set [3], the viability at 0.32 nmol was more than 80%. Besides, the viability at 32 nmol in data set [6] was 70%. Further, the viability at 3.2 nmol in data set [7] was more than 80%. Besides, in data set [8], the viability at 16 nmol was more than 80%.
Take `O=C1C[C@@H](c2ccc(O)c(O)c2)Oc2c1c(O)cc(O)c2[C@H]1C(=O)c2c(O)cc(O)cc2O[C@@H]1c1ccc(O)cc1`: the Activity is 42.5% in data set [2], 90.6% in data set [4] and 71.3% in data set [5]. In addition, the viability at 0.32 nmol in data set [3] is more than 80%. Besides, the viability at 32 nmol in data set [6] worked out at 70%. For the same compound, the viability at 3.2 nmol in data set [7] was more than 80%. Moreover, the viability at 16 nmol in data set [8] was more than 80%.

Values taken from ChEMBL document CHEMBL1144150, “A new biflavonoid from Calophyllum panciflorum with antitumor-promoting activity” (J Nat Prod, 1999).
